The record followed here is ChEMBL document CHEMBL4422684, “Identification of novel lysine demethylase 5-selective inhibitors by inhibitor-based fragment merging strategy” (Bioorg Med Chem, 2019).

The term inhibition denotes how much of the control response was suppressed.

The target in assay [1] is T1, Lysine-specific demethylase 2A (Homo sapiens) (UniProt Q9Y2K7).
T1 sequence (whole entry): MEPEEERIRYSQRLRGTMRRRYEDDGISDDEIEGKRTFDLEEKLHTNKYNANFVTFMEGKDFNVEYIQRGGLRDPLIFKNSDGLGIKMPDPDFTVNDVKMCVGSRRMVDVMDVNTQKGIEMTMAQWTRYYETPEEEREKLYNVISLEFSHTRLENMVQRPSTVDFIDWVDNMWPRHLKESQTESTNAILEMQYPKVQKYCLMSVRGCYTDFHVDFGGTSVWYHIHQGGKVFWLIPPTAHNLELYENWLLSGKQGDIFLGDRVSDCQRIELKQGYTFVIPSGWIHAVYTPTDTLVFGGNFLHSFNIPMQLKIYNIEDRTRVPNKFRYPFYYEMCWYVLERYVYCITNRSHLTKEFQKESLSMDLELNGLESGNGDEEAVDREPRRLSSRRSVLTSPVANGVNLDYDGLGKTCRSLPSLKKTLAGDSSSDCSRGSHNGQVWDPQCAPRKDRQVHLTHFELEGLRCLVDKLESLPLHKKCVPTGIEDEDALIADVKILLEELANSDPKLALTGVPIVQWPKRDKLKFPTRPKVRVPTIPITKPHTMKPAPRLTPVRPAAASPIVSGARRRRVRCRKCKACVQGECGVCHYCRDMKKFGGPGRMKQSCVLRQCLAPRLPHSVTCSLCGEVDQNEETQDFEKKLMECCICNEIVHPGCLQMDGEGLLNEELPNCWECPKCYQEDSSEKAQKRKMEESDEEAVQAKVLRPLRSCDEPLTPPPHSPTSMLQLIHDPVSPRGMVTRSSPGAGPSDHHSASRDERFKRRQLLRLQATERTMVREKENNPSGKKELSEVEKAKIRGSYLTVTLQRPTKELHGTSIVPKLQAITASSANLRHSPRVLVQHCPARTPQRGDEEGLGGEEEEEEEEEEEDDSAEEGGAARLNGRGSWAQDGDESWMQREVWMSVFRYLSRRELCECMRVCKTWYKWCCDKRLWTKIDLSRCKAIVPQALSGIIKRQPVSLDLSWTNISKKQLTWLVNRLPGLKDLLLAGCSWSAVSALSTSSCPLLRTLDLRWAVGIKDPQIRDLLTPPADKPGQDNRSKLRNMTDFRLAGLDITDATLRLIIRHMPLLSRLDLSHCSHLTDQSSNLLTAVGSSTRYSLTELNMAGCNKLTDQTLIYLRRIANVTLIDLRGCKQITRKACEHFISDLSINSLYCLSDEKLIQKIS
The assay is described as follows: Inhibition of human N-terminal FLAG/Avi-tagged KDM2A (2 to 700 residues) expressed in baculovirus infected Sf9 insect cells at 50 uM using H3(21-44)-K36(Me2)-GK(Biotin)/2-OG as substrate measured after 1 hr by Alphalisa assay relative to control. Summed up: (§1)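 AlphaLISA demethylase assay in 50 mM HEPES pH 7.5, 0.1% BSA, 0.01% Tween 20 with DMSO. Enzyme and inhibitor combined, then peptide plus 2-OG (50 µM), Fe(II) (5 µM) and ascorbate (100 µM) in the added mix; 1 h at room temperature with shaking.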
(In general: In Alpha technology, singlet oxygen from a donor bead excites a nearby acceptor bead.)

The target in assay [2] is Lysine-specific demethylase 6B (Homo sapiens, UniProt O15054). The assay is described as follows: Inhibition of human C-terminal FLAG-tagged KDM6B (1043 to end residues) expressed in baculovirus infected Sf9 insect cells at 50 uM using H3(21-44)-K27(Me3)-GK(Biotin)/2-OG as substrate measured after 1 hr by Alphalisa assay relative to control. Summed up: as §1
Lysine-specific demethylase 6B, sequence (O15054 whole entry): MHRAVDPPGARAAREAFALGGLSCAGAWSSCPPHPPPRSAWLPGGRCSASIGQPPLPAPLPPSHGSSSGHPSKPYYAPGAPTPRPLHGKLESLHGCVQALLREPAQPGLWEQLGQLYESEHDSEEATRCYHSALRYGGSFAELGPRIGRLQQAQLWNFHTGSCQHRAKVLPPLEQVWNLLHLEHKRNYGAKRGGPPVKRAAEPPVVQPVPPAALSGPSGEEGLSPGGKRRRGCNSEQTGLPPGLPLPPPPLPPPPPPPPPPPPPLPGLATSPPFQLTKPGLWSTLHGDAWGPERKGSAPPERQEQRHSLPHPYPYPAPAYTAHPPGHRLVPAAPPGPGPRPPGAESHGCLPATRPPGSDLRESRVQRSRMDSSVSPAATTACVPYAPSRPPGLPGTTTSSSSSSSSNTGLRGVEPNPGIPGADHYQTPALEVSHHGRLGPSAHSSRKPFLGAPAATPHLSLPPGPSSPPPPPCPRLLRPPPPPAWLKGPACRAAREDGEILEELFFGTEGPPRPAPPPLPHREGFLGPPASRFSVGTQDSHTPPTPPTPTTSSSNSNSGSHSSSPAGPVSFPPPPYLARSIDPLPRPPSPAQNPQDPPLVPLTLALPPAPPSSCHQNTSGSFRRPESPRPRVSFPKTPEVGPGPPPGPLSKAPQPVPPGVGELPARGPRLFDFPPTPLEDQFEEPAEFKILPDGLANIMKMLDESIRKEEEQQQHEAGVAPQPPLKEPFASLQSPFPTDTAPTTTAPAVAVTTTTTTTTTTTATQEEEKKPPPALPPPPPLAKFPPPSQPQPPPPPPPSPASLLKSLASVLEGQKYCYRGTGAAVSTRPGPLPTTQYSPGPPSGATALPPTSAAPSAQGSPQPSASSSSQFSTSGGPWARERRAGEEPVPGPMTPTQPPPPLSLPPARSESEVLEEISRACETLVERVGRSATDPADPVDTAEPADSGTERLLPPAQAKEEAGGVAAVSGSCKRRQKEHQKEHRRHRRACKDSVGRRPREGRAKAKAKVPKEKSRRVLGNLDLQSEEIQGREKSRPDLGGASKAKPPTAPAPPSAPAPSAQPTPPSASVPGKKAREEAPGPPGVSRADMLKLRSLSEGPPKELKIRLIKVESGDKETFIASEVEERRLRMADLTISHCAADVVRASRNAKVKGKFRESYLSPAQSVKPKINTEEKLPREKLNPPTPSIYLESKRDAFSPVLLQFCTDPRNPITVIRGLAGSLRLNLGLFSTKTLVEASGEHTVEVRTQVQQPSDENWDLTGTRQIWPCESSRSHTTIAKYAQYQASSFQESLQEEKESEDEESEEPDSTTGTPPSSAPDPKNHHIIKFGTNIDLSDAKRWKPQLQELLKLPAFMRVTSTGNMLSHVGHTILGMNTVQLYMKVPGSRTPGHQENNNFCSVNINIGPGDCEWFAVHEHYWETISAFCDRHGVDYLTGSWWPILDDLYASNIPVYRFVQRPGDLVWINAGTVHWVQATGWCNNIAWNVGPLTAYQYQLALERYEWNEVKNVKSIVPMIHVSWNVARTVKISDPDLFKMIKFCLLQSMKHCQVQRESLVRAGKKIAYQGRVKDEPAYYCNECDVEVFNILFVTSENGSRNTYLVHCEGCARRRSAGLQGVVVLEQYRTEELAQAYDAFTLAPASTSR
Assay [3] addresses Lysine-specific demethylase 5A (Homo sapiens, UniProt P29375). Briefly: Inhibition of KDM5A in human A549 cells assessed as increase in H3K4me3 levels after 48 hrs by Western blot analysis. Format: cell-based. Summed up: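 A549 cells (5 × 10^5 per 2 mL well, RPMI1640 with 10% heat-inactivated FBS) exposed 48 h to compounds at 1, 5 or 25 µM. SDS lysates normalised by BCA, separated on 5-20% SDS-PAGE, blotted to PVDF, blocked in 5% milk/TBS-T, probed for H3K4me3, H3K9me3, H3K27me3 and total H3, detected by HRP chemiluminescence.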

The subject of a further assay is A549. The assay is described as follows: Growth inhibition of human A549 cells at 50 uM after 72 hrs by Alamar blue staining based fluorescence assay. Format: functional, cell-based. In outline:
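A549 or MDA-MB-231 cells seeded at 2 × 10^3 per well, left 24 h at 37 °C, then given compounds in medium for 72 h at 37 °C, 5% CO2. AlamarBlue added for a further 3 h at 37 °C; fluorescence read at ex 540/em 590 nm and % growth calculated from it. A549 in RPMI1640/10% FBS; MDA-MB-231 in L-15 with 2 mM glutamine/10% FBS.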

Calls of active or inactive are those of the source. The calls are words filed in the database; no cut-off is given here.

Lysine-specific demethylase 5A, sequence (P29375 whole entry): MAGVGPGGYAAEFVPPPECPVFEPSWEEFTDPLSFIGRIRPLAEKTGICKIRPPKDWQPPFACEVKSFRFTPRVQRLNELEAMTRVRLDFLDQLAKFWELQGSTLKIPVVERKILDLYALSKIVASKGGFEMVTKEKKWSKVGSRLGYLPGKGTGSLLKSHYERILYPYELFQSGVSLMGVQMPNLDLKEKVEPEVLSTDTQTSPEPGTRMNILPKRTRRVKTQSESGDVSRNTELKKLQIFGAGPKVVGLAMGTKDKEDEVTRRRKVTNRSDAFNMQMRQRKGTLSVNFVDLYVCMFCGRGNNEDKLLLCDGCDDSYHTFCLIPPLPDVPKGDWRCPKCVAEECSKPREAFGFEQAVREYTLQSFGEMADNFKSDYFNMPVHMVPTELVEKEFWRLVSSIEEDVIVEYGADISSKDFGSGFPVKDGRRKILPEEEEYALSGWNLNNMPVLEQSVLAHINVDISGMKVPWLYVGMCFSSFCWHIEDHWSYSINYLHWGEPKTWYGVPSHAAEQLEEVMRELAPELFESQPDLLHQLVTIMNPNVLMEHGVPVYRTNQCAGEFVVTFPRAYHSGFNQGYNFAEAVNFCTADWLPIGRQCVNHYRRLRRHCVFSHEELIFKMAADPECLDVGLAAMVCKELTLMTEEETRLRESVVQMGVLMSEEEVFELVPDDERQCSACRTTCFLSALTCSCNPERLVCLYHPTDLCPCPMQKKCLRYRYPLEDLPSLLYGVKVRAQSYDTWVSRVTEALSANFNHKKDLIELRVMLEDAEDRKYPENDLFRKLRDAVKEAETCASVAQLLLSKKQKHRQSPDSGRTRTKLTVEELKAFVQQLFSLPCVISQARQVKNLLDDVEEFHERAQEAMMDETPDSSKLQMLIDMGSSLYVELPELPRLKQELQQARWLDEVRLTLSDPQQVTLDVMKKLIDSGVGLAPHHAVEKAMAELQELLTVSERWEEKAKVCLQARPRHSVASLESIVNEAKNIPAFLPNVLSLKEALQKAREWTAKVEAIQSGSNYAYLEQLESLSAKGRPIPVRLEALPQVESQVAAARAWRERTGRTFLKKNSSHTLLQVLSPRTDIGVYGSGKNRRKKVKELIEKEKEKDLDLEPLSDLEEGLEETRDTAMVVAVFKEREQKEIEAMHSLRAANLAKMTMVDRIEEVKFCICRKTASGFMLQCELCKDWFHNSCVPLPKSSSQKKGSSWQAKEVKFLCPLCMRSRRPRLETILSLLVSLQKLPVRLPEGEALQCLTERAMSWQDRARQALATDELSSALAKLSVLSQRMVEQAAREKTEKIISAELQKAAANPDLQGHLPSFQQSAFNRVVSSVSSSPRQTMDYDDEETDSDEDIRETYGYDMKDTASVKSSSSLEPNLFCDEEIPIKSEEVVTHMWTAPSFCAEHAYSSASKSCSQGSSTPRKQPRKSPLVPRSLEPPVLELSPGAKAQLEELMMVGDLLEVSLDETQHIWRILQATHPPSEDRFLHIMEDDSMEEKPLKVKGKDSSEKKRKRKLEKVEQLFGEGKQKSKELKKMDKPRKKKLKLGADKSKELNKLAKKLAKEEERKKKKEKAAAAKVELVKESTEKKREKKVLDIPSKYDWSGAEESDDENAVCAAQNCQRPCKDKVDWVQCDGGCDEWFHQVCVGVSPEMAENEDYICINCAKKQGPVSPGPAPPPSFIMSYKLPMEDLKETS

Regarding `CCCCCN(C)CCCCC(=O)N(O)CCC(=O)O`, the inhibition in assay [1] came out at 51.7%; in assay [2] it was 17.8%.

Consider `CC(C)c1c(-c2ccccc2)[nH]c2c(C#N)cnn2c1=O`, for which the inhibition result is “Dose-dependent effect” in assay [3] and 25.7% in assay [1]. Also, the “growth inhibition (GI)” value in the assay with A549 was “inactive”.

With `CCCCCCN(C)Cc1ccc(-c2[nH]c3c(C#N)cnn3c(=O)c2C(C)C)cc1`, the inhibition result in assay [3] was “Dose-dependent effect”; in assay [1], 13.4%; in assay [2], 29.1%. In addition, the “growth inhibition (GI)” value in the assay on A549 is “Active”.

For the compound `CCCCCCN(C)CCc1ccc(-c2[nH]c3c(C#N)cnn3c(=O)c2C(C)C)cc1`, the inhibition result in assay [3] was “Dose-dependent effect”; in assay [1], 38.4%; in assay [2], 22.7%. Further, in the assay with A549, the “growth inhibition (GI)” value is “Active”.
